Measured values reported in ChEMBL document CHEMBL1157134, “Liposomal formulation of retinoids designed for enzyme triggered release” (J Med Chem, 2010).

Experiments:
[1] = Cytotoxicity against human MT3 cells after 48 hrs by MTT assay; format: functional, cell-based; details: MT-3, 48 h
Procedure, shortened: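 MT-3 breast cancer cells grown in RPMI 1640 with 10% fetal calf serum and 1% Pen-Strep at 5% CO₂, plated at 1 × 10⁴ cells/well 24 h ahead. Retinoids were given in DMSO/water, final DMSO ≤0.5%. Exposure was 24 h, then a wash and 48 h in complete medium before MTT. Mean ± SD, n = 3.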

[2] = system: HT-29; assay: Cytotoxicity against human HT-29 cells after 48 hrs by MTT assay; format: functional, cell-based; details: HT-29, 48 h
Procedure, shortened: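 HT-29 cells grown in McCoy's 5A with 10% fetal calf serum and 1% Pen-Strep, seeded at 1 × 10⁴ cells/well 24 h before dosing. Tested with or without snake (Agkistrodon piscivorus piscivorus) venom sPLA₂ at 5 nM final. Exposure was 24 h, then a wash and 48 h in complete medium before MTT viability. Mean ± SD, n = 3 or more.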

[3] = Inhibition of sPLA2 from Naja mossambica mossambica by fluorescence technique
[4] = system: COLO 205; assay: Cytotoxicity against human COLO205 cells after 48 hrs by MTT assay; format: functional, cell-based; details: COLO 205, 48 h
Procedure, shortened: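 Colo205 cells grown in RPMI 1640 with 10% fetal calf serum and 1% Pen-Strep at 5% CO₂, seeded at 2 × 10⁴ cells/well 24 h before treatment. Dosing used conditioned medium carrying about 100 ng/mL sPLA₂ IIA. Exposure was 24 h, then a wash and 48 h in complete medium before MTT. Reported as mean ± SD, n = 3 or more.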

[5] = Stability assessed as compound degradation after 48 hrs by MALDI-TOF MS analysis in presence of Naja mossambica mossambica venom sPLA2; format: ADME
Procedure, shortened: (§1)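 Incubated with purified snake venom sPLA₂ at 37 °C, stirred and shielded from light, for 48 h. Extracts mixed with DHB matrix (DPPG included) and analysed by MALDI-TOF MS for remaining prodrug.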

[6] = Stability assessed as compound degradation after 48 hrs by MALDI-TOF MS analysis in presence of Agkistrodon piscivorus piscivorus venom sPLA2; format: ADME; procedure, shortened: as §1
[7] = system: HT-29; assay: Cytotoxicity against human HT-29 cells after 48 hrs by MTT assay in presence of Agkistrodon piscivorus piscivorus venom sPLA2; format: functional, cell-based; details: HT-29, 48 h
Procedure, shortened: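 HT-29 cells (McCoy's 5A, 10% fetal calf serum) plated at 1 × 10⁴ cells/well 24 h before dosing. Liposomal prodrugs diluted in PBS, lipid concentration set by phosphorus analysis; snake venom sPLA₂ added to a final 5 nM. Cells exposed for 24 h, washed, then kept in complete medium another 48 h. Viability read by MTT, mean ± SD, n ≥ 3.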

SMILES	IC50 [1] [µM]	IC50 [2] [µM]	IC50 [3] [µM]	Ki [3] [µM]	IC50 [4] [µM]	Stability [5]	Stability [6]	IC50 [7] [µM]
CC1=C(/C=C/C(C)=C/C=C/C(C)=C/C(=O)O)C(C)(C)CCC1 [TRETINOIN]	30	4.3	15	11	37			
CCCCCCCCc1ccc(-c2ccc(C(=O)OCCCCCC(=O)O)cc2)cc1	14	> 200			127			
CCCCCCCCCCCCCCCCCC(=O)OC[C@@H](O)COP(=O)(O)OCC(O)CO (some centres not stated)		7			22			
CCCCCCCCCCCCCCCCCCOC[C@H](COP(=O)([O-])OC[C@@H](O)CO)OC(=O)CCCCCOC(=O)c1ccc(-c2ccc(CCCCCCCC)cc2)cc1.[Na+]		> 200			7	Unstable	Unstable	3
CCCCCCCCCCCCCCCCCCOC[C@H](COP(=O)([O-])OC[C@@H](O)CO)OC(=O)CCCCCOC(=O)/C=C(C)/C=C/C=C(C)/C=C/C1=C(C)CCCC1(C)C.[Na+]		> 200			16		Unstable	7
CCCCCCCCCCCCCCCCCC(=O)O [STEARIC ACID]		> 200			> 200			
CCCCCCCCc1ccc(-c2ccc(C(=O)O)cc2)cc1	51	> 200			> 200			
CCCCCCCCCCCCCCCCCCOC[C@H](COP(=O)(O)OC[C@H](O)CO)OC(=O)CCCCCCCCCCCCCCCCC		> 200			33			9
CCCCCCCCCCCCCCCCCC(=O)OC[C@H](COP(=O)([O-])OC[C@@H](O)CO)OC(=O)CCCCCOC(=O)c1ccc(-c2ccc(CCCCCCCC)cc2)cc1.[Na+]		> 200			19	Unstable	Unstable	8
CCCCCCCCCCCCCCCCCC(=O)OC[C@H](COP(=O)(O)OC[C@H](O)CO)OC(=O)CCCCCCCCCCCCCCCCC		> 200			54			25
CCCCCCCCCCCCCCCCCC(=O)OC[C@H](COP(=O)([O-])OC[C@@H](O)CO)OC(=O)CCCCCOC(=O)/C=C(C)/C=C/C=C(C)/C=C/C1=C(C)CCCC1(C)C.[Na+]		> 200			12	Unstable	Unstable	6
CCCCCCCCCCCCCCCCCCOC[C@@H](O)COP(=O)(O)OC[C@@H](O)CO		11			25			
CC1=C(/C=C/C(C)=C/C=C/C(C)=C/C(=O)OCCCCCC(=O)O)C(C)(C)CCC1	17	3.6	8	6	17			
